PMC9274295 (International Journal of Nanomedicine, 2022)
Like-named read-outs stand apart in the source and are kept apart here.

Tests used:
[1] = system: SKOV-3 cells; test: Combination index of PTX and CBP; format: cell-based, Human; details: read-out: IC50 of a single drug
In short: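 SKOV-3 cells cultured in McCoy's 5A with 10% FBS and penicillin-streptomycin at 37°C, 5% CO2. Seeded at 5.0×10³ cells/well and left overnight. Exposed for 48 h to each drug alone and to mixtures at various ratios, with the mixtures' final PTX at 0.2–50.0 μM. CCK-8 added for 2 h, then absorbance read at 450 nm. Data given as mean ± SD, n = 3.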

[2] = system: SKOV-3 tumor; test: In vivo targeting; details: 0.11 µg DiR/g i.v., 1-24 h, tumor-bearing NU/NU mice
In short: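 Tumors made by injecting 1.0×10⁷ SKOV-3 cells/100 µL into the right lower abdomen of female NU/NU mice aged 5–6 weeks. At about 400 mm³, mice were randomised to free DiR or DiR-labelled liposomes, given by tail vein. Mice were anaesthetised with 4.0% chloral hydrate and imaged at 1, 2, 6, 12 and 24 h. They were then killed for ex vivo imaging and quantification of the tumor, heart, liver, spleen, lungs and kidneys.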

Compound: N.N.O=C([O-])C1(C(=O)[O-])CCC1.[Pt+2] [CBP, carboplatin]
- IC50 ([1]; single drug, SKOV-3 cells, 48 h, CCK-8): 19.2 µM

Compound: CCCCCCCCCCCCCCCCCCN1/C(=C/C=C/C=C/C=C/C2=[N+](CCCCCCCCCCCCCCCCCC)c3ccccc3C2(C)C)C(C)(C)c2ccccc21.[I-] [DiR]
- Enrichment in the tumor site [2]: not enriched in the tumor site

Compound: CC(=O)O[C@H]1C(=O)[C@@]2(C)[C@H]([C@H](OC(=O)c3ccccc3)[C@]3(O)C[C@H](OC(=O)[C@H](O)[C@@H](NC(=O)c4ccccc4)c4ccccc4)C(C)=C1C3(C)C)[C@]1(OC(C)=O)CO[C@@H]1C[C@@H]2O [PTX, Paclitaxel]
- IC50 ([1]; Homo sapiens, SK-OV-3, 48 h): 3.89 µM
